Assay results: ChEMBL document CHEMBL4033712, “Synthesis and biological evaluation of new C-12(α/β)-(N-) sulfamoyl-phenylamino-14-deoxy-andrographolide derivatives as potent anti-cancer agents” (Bioorg Med Chem Lett, 2017)

Experiments:
Type in all cases: functional
[1] = test system: HL-60(TB); assay: Growth inhibition of human HL-60(TB) cells incubated for 48 hrs by sulforhodamine B assay; conditions: HL-60, 48 h
In short: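 NCI-60 five-dose screen at 0.01, 0.1, 1, 10 and 100 µM for 48 h, sulforhodamine B read-out. GI50 taken from log concentration versus % growth inhibition curves as the concentration giving 50% decrease in net cell growth.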

[2] = test system: K562; assay: Growth inhibition of human K562 cells incubated for 48 hrs by sulforhodamine B assay; conditions: K562, 48 h
In short: (§1)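 NCI-60 five-dose screen at 0.01, 0.1, 1, 10 and 100 µM, 48 h incubation, sulforhodamine B end point. GI50 (50% decrease in net growth), TGI (total growth inhibition) and LC50 (net 50% loss of initial cells) taken from log concentration versus % growth inhibition curves.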

[3] = test system: A549; assay: Growth inhibition of human A549/ATCC cells incubated for 48 hrs by sulforhodamine B assay; conditions: A549, 48 h; in short: as §1
[4] = test system: EKVX; assay: Growth inhibition of human EKVX cells incubated for 48 hrs by sulforhodamine B assay; in short: as §1
[5] = test system: HOP-92; assay: Growth inhibition of human HOP92 cells incubated for 48 hrs by sulforhodamine B assay; conditions: HOP-92, 48 h; in short: as §1
[6] = test system: NCI-H322M; assay: Growth inhibition of human NCI-H322M cells incubated for 48 hrs by sulforhodamine B assay; in short: as §1
[7] = test system: NCI-H522; assay: Growth inhibition of human NCI-H522 cells incubated for 48 hrs by sulforhodamine B assay; conditions: NCI-H522, 48 h; in short: as §1
[8] = test system: COLO 205; assay: Growth inhibition of human COLO205 cells incubated for 48 hrs by sulforhodamine B assay; conditions: COLO 205, 48 h; in short: as §1
[9] = test system: HCT-116; assay: Growth inhibition of human HCT116 cells incubated for 48 hrs by sulforhodamine B assay; conditions: HCT-116, 48 h; in short: as §1
[10] = test system: HCT-15; assay: Growth inhibition of human HCT15 cells incubated for 48 hrs by sulforhodamine B assay; conditions: HCT-15, 48 h; in short: as §1
[11] = test system: KM12; assay: Growth inhibition of human KM12 cells incubated for 48 hrs by sulforhodamine B assay; conditions: KM12, 48 h; in short: as §1
[12] = test system: SF-295; assay: Growth inhibition of human SF295 cells incubated for 48 hrs by sulforhodamine B assay; conditions: SF-295, 48 h
In short: (§2)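 NCI 60 human tumour cell line panel, five-dose study at 0.01, 0.1, 1, 10 and 100 µM, 48 h incubation. Sulforhodamine B protein-binding dye end point. GI50 (50% decrease in net cell growth), TGI (total growth inhibition) and LC50 (net 50% loss of initial cells) read from log concentration versus % growth inhibition curves.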

[13] = test system: SF-539; assay: Growth inhibition of human SF539 cells incubated for 48 hrs by sulforhodamine B assay; conditions: SF-539, 48 h; in short: as §2
[14] = test system: SNB-19; assay: Growth inhibition of human SNB19 cells incubated for 48 hrs by sulforhodamine B assay; conditions: SNB-19, 48 h; in short: as §2
[15] = test system: M14; assay: Growth inhibition of human M14 cells incubated for 48 hrs by sulforhodamine B assay; conditions: M14, 48 h; in short: as §1
[16] = test system: MDA-MB-435; assay: Growth inhibition of human MDA-MB-435 cells incubated for 48 hrs by sulforhodamine B assay; conditions: MDA-MB-435, 48 h; in short: as §1
[17] = test system: SK-MEL-2; assay: Growth inhibition of human SK-MEL-2 cells incubated for 48 hrs by sulforhodamine B assay; conditions: SK-MEL-2, 48 h; in short: as §2
[18] = test system: SK-MEL-28; assay: Growth inhibition of human SK-MEL-28 cells incubated for 48 hrs by sulforhodamine B assay; conditions: SK-MEL-28, 48 h; in short: as §2
[19] = test system: SK-MEL-5; assay: Growth inhibition of human SK-MEL-5 cells incubated for 48 hrs by sulforhodamine B assay; conditions: SK-MEL-5, 48 h; in short: as §2
[20] = test system: OVCAR-3; assay: Growth inhibition of human OVCAR3 cells incubated for 48 hrs by sulforhodamine B assay; conditions: OVCAR-3, 48 h; in short: as §1
[21] = test system: OVCAR-8; assay: Growth inhibition of human OVCAR8 cells incubated for 48 hrs by sulforhodamine B assay; conditions: OVCAR-8, 48 h; in short: as §1
[22] = test system: 786-0; assay: Growth inhibition of human 786-0 cells incubated for 48 hrs by sulforhodamine B assay; conditions: 786-0, 48 h; in short: as §1
[23] = test system: RXF 393; assay: Growth inhibition of human RXF393 cells incubated for 48 hrs by sulforhodamine B assay; conditions: RXF 393, 48 h; in short: as §2
[24] = test system: TK-10; assay: Growth inhibition of human TK10 cells incubated for 48 hrs by sulforhodamine B assay; conditions: TK-10, 48 h; in short: as §2
[25] = test system: MCF7; assay: Growth inhibition of human MCF7 cells incubated for 48 hrs by sulforhodamine B assay; conditions: MCF7, 48 h; in short: as §1
[26] = test system: Hs-578T; assay: Growth inhibition of human Hs 578T cells incubated for 48 hrs by sulforhodamine B assay; in short: as §1
[27] = test system: BT-549; assay: Growth inhibition of human BT549 cells incubated for 48 hrs by sulforhodamine B assay; conditions: BT-549, 48 h; in short: as §1
[28] = test system: T47D; assay: Growth inhibition of human T47D cells incubated for 48 hrs by sulforhodamine B assay; in short: as §2
[29] = read-out: LC50 (the source's name)

In the case of `C=C1CC[C@@H]2[C@](C)(COC(C)=O)[C@H](OC(C)=O)CC[C@@]2(C)[C@H]1CC(Nc1ccc(S(=O)(=O)Nc2ccc(Cl)nn2)cc1)C1=CCOC1=O` (some centres not stated), the GI50 [1] was 1.32 µM, the TGI [1] was 4.44 µM and the CC50 [1, 29] was over 100 µM. The GI50 [2] was 0.52 µM, the TGI [2] was 5.19 µM and the CC50 [2, 29] was over 100 µM. The GI50 [3] was 2.96 µM, the TGI [3] was 10.7 µM and the CC50 [3, 29] was 40.9 µM. It also gave a GI50 [4] of 4.53 µM, a TGI [4] of 17 µM and a CC50 [4, 29] of 41.3 µM. For the same compound, the GI50 [5] was 2.7 µM, the TGI [5] was 7.89 µM and the CC50 [5, 29] was 27.5 µM. The GI50 [6] was 2.97 µM, the TGI [6] was 11.6 µM and the CC50 [6, 29] was 36.1 µM. The GI50 [7] was 0.75 µM, the TGI [7] was 2.1 µM and the CC50 [7, 29] was 4.82 µM. It also gave a GI50 [8] of 1.46 µM, a TGI [8] of 3.16 µM and a CC50 [8, 29] of 6.86 µM. It also gave a GI50 [9] of 1.08 µM, a TGI [9] of 2.32 µM and a CC50 [9, 29] of 4.96 µM. The GI50 [10] was 0.88 µM, the TGI [10] was 2.3 µM and the CC50 [10, 29] was 5.51 µM. It also gave a GI50 [11] of 1.7 µM, a TGI [11] of 3.49 µM and a CC50 [11, 29] of 7.16 µM. It also gave a GI50 [12] of 3.28 µM, a TGI [12] of 12.6 µM and a CC50 [12, 29] of 35.6 µM. It also gave a GI50 [13] of 1.23 µM, a TGI [13] of 2.63 µM and a CC50 [13, 29] of 5.62 µM. The GI50 [14] was 1.91 µM, the TGI [14] was 3.91 µM and the CC50 [14, 29] was 8 µM. The GI50 [15] was 1.45 µM, the TGI [15] was 3.41 µM and the CC50 [15, 29] was 8.04 µM. It also gave a GI50 [16] of 1.4 µM, a TGI [16] of 3.17 µM and a CC50 [16, 29] of 7.16 µM. It also gave a GI50 [17] of 1.77 µM, a TGI [17] of 3.99 µM and a CC50 [17, 29] of 8.97 µM. It also gave a GI50 [18] of 1.68 µM, an LC50 (50% net cell kill) [18] of 7.13 µM and a TGI [18] of 3.46 µM. It also gave a GI50 [19] of 1.6 µM, a TGI [19] of 3.13 µM and a CC50 [19, 29] of 6.13 µM. The GI50 [20] was 1.22 µM, the TGI [20] was 2.51 µM and the CC50 [20, 29] was 5.18 µM. It also gave a GI50 [21] of 1.35 µM, a TGI [21] of 3.43 µM and a GI50 [22] of 1.69 µM. The LC50 (concentration giving net 50% loss of initial cells) [22] was 5.83 µM, the TGI [22] was 3.14 µM and the GI50 [23] was 1.77 µM. It also gave a TGI [23] of 3.29 µM, a CC50 [23, 29] of 6.14 µM and a GI50 [24] of 2.13 µM. It also gave a TGI [24] of 4.19 µM, a CC50 [24, 29] of 8.25 µM and a GI50 [25] of 0.78 µM. It also gave a TGI [25] of 2.9 µM, a GI50 [26] of 6.17 µM and an LC50 [26] of over 100 µM. It also gave a TGI [26] of over 100 µM, a GI50 [27] of 1.58 µM and a TGI [27] of 3.14 µM. For the same compound, the CC50 [27, 29] was 6.28 µM, the GI50 [28] was 1.51 µM and the TGI [28] was 4.25 µM. The CC50 [28, 29] was over 100 µM.
